Screening results from PubChem BioAssay.
Compounds with a hit are over-represented: about 2.2% of the library has one in this group of screens.
Mcl-1 Bim block = human Bim-Mcl-1 interaction inhibition | AID 1009 | Q07820 | inhibition, % at 10 µM | Bead-based flow cytometry, Bim peptide-Mcl-1 binding | 190,000 tested, 0.1% active; in the data active = inhibition above about 40%
Target sequence (Q07820 whole entry, looked up): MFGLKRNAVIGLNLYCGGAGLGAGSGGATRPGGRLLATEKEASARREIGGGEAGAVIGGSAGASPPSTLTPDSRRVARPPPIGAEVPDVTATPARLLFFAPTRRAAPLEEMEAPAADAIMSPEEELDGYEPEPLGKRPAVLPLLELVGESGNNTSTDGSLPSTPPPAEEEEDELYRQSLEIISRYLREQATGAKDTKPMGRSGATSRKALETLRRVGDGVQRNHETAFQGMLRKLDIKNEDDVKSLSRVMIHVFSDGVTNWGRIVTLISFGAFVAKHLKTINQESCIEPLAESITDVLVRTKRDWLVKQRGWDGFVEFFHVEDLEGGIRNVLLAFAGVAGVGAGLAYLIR
RBBP9 inhibitor = inhibitors of human serine hydrolase RBBP9 | recombinant RBBP9, FP-Rh probe fluorescence polarization | inhibition, % at 7.94 µM | 220,000 tested, 0.2% active | AID 1515;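 active = inhibition above the campaign mean of all tested compounds plus 3 SD, cut at about 14% in these data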
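system = RBBP9 protein | input = RBBP9 at 2.5 µM in dispensed solution, before mixing | measured by = fluorescence polarization (mP), excitation 525 nm, emission 598 nm | incubation = enzyme-compound preincubation 30 min, then probe labeling 45 min, 25 °C | buffer or medium = Tris-NaCl-Pluronic buffer, pH 8.0 | compound = single dose 7.94 µM | also added = FP-Rh probe, 375 nM dispensing solution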
EBV gp42 inh = EBV gp42 inhibition; Fluorescence polarization binding assay, mP read-out; AID 1085; inhibition, % (tested at 21.74 µM); 220,000 tested, 0.42% active; in the data active = inhibition above about 50%
Target sequence (Q1HVG2 whole entry, looked up): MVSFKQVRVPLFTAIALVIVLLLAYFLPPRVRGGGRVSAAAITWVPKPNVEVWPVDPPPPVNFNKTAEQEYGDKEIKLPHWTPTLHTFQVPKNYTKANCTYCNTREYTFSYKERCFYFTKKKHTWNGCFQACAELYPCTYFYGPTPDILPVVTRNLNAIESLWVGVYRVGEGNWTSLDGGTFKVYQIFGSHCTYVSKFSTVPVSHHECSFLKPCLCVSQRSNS
Mcl1-Bid inh = disrupts binding of human Mcl-1 to Bid peptide. 220,000 tested, 0.97% active. inhibition, % at 21.7 µM. TR-FRET Mcl-1/Bid-Dy647 peptide binding, 1536-well. AID 1021;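 active = compounds that cut the binding signal by more than half at the single screening dose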;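 note: His-tagged Mcl-1 with europium anti-His antibody binding Bid BH3 peptide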
MCL1 BIM primary = MCL1-BIM-BH3 interaction inhibition (human) | Q07820 | GST-MCL1 / FITC-Bim-BH3 fluorescence polarization | inhibition, % at 10.9 µM | 320,000 tested, 0.68% active | AID 2057;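 active = inhibition above the mean inhibition of all tested compounds plus 3 SD, set per campaign, cut at about 40% in these data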;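 note: higher means more loss of mP so more displacement of Bim peptide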
Mcl1-Noxa inh = disrupts binding of human Mcl-1 to Noxa peptide. TR-FRET Mcl-1/Noxa peptide binding, 2 h. inhibition, % at 21.7 µM. 220,000 tested, 1.5% active. AID 1022;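 active = compounds that cut the protein-peptide binding signal by more than 50% relative to plate controls in a single-dose test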;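 note: His-tagged Mcl-1 with rhodamine Noxa BH3 peptide and terbium anti-His antibody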
Large screens that a line does not name were inactive.

Cc1ccnc(Nc2nc(-c3ccccc3)cs2)c1	none (no result: Mcl-1 Bim block, RBBP9 inhibitor, EBV gp42 inh, Mcl1-Bid inh, Mcl1-Noxa inh)
NC(=O)c1c(NC(=O)C2c3ccccc3Oc3ccccc32)sc2c1CCCCC2	Mcl1-Noxa inh 68
COc1cccc(/C=N/NC(=O)c2cc3c(OC)cccc3[nH]2)c1O	Mcl1-Noxa inh 59
CCN(CC)C(=O)C1CCCN(Cc2cccc(F)c2)C1 (configuration not stated)	Mcl1-Bid inh 64.3
COc1cc2[nH]c(=S)nc(NCCc3ccc(S(N)(=O)=O)cc3)c2cc1OC	Mcl1-Noxa inh 59.2
COc1ccc2[nH]c3c(=O)n(Cc4ccc(C(=O)NCC5CCCO5)cc4)c(=S)[nH]c3c2c1 (configuration not stated)	Mcl1-Noxa inh 62
Cc1cc(C(=O)Nc2sc(C)c(C)c2C#N)no1	none
CCN(CC)c1ccc2cc(S(=O)(=O)c3ccc(Cl)cc3)c(=O)oc2c1	EBV gp42 inh 159
O=C(NCC1CCCO1)c1ccc(Cn2c(=S)[nH]c3ccccc3c2=O)cc1 (configuration not stated)	Mcl1-Noxa inh 81
CCCCNC(=O)c1ccc(Cn2c(=S)[nH]c3c([nH]c4ccc(OC)cc43)c2=O)cc1	none
N#Cc1ccsc1NC(=O)C1CCN(C(=O)c2ccc(Cl)cc2)CC1	none (no result: Mcl-1 Bim block, RBBP9 inhibitor, EBV gp42 inh, Mcl1-Bid inh, Mcl1-Noxa inh)
CN(C)CCCOC(=O)C1c2ccccc2Oc2ccccc21	none
O=C(CSc1nnc(Nc2ccccc2)s1)NC1CC1	none (no result: Mcl-1 Bim block, RBBP9 inhibitor, EBV gp42 inh, Mcl1-Bid inh, Mcl1-Noxa inh)
CN(CCOC(=O)C1c2ccccc2Oc2ccccc21)C(C)(C)C	Mcl1-Bid inh 97
COc1ccc(N/C=C2\C(=O)CCc3c2oc2cc(Cl)c(O)c(Cl)c32)cc1	Mcl1-Bid inh 86, Mcl1-Noxa inh 74 (no result: Mcl-1 Bim block)
Cc1cccc(N/N=C/c2ccccc2O)c1	none
CCN(CC)CCNC(=O)CCCCn1c(=S)[nH]c2c([nH]c3ccc(OC)cc32)c1=O	Mcl1-Noxa inh 61
COc1cc(CN2CCC(C(=O)NC3CCCC3)CC2)cc(Br)c1O	Mcl1-Bid inh 50.7
Cc1ccc(NC(=O)Cn2c(O)c(N=NC(=O)c3cc4ccccc4cc3O)c3ccccc32)cc1	Mcl1-Bid inh 80.2, Mcl1-Noxa inh 99.1
CC(=O)n1cc(N(C(=O)CCl)c2ccc([N+](=O)[O-])cc2)c2ccccc21	none (no result: Mcl-1 Bim block)
COc1ccccc1NC(=O)COc1cc(Br)c(CNCCCN2CCOCC2)cc1OC	Mcl1-Bid inh 89.0
COc1cc(Cl)c(C)cc1NC(=O)CCCn1c(=O)oc2ccccc21	Mcl1-Bid inh 95
O=C(N=Nc1c(O)n(Cc2ccccc2)c2ccccc12)c1ccc(O)cc1	none
COc1cccc2c1C(=O)c1ccc3ccccc3c1C2=O	none
O=c1c(-c2nnc(SCc3ccc(Cl)c(Cl)c3)o2)cccn1Cc1ccccc1	none
CCOC(=O)C(=CNNc1cccc(Cl)c1)C(=O)OCC	Mcl1-Noxa inh 52.2 (no result: Mcl-1 Bim block)
COc1ccc(S(=O)(=O)N(C)CC(=O)NCc2ccco2)cc1Cl	none (no result: Mcl-1 Bim block, RBBP9 inhibitor, EBV gp42 inh, Mcl1-Bid inh, Mcl1-Noxa inh)
NC(=O)c1cc(N2C(=O)C=CC2=O)ccc1Cl	Mcl1-Noxa inh 68.2
Cc1nc(C(C)NC(=O)CCc2nnc(-c3ccsc3)o2)cs1 (configuration not stated)	none
CSCC[C@H](NC(=O)OC(C)(C)C)c1nnc(SCC(=O)N(C)C)o1	Mcl1-Noxa inh 67.4
O=S(=O)(NCCN1CCOCC1)c1cc(Cl)ccc1Cl	none (no result: Mcl-1 Bim block, RBBP9 inhibitor, EBV gp42 inh, Mcl1-Bid inh, Mcl1-Noxa inh)
Cc1nc(CSc2n[nH]c(=O)n2-c2ccccc2)cs1	none (no result: Mcl-1 Bim block)
C[C@@H]1C[C@H]2[C@@H]3C[C@H](F)C4=CC(=O)C=C[C@]4(C)[C@@]3(Cl)[C@@H](O)C[C@]2(C)[C@H]1C(=O)COC(=O)C(C)(C)C	none (no result: Mcl-1 Bim block, RBBP9 inhibitor, EBV gp42 inh, Mcl1-Bid inh, Mcl1-Noxa inh)
CCCOc1ccc(-c2nnc(N)s2)cc1	Mcl1-Noxa inh 61.7
O=C1c2sc3nc4ccccc4n3c2C(=O)N1c1ccccc1Cl	Mcl1-Noxa inh 61.5
CC(=O)Nc1ccc(S(=O)(=O)N2CCN(C(=O)C3COc4ccccc4O3)CC2)cc1 (configuration not stated)	none (no result: Mcl-1 Bim block, RBBP9 inhibitor, EBV gp42 inh, Mcl1-Bid inh, Mcl1-Noxa inh)
COc1ccc(CCNc2nc(=S)[nH]c3cc(OC)c(OC)cc23)cc1OC	Mcl1-Noxa inh 80.1
C=CCOC(=O)C(=O)/C=C/c1coc2ccccc2c1=O	MCL1 BIM primary 46.5
